Active and inactive are the calls of the source. No cut-off for these calls is given here.
How the values were obtained:
[1] = biological target: T1, Gastrin/cholecystokinin type B receptor (Homo sapiens, UniProt P32239); assay: Displacement of CCK-8 from human Cholecystokinin type B receptor expressing CHO cell membranes; settings: for Log IC50: cho
T1 sequence (P32239 whole entry): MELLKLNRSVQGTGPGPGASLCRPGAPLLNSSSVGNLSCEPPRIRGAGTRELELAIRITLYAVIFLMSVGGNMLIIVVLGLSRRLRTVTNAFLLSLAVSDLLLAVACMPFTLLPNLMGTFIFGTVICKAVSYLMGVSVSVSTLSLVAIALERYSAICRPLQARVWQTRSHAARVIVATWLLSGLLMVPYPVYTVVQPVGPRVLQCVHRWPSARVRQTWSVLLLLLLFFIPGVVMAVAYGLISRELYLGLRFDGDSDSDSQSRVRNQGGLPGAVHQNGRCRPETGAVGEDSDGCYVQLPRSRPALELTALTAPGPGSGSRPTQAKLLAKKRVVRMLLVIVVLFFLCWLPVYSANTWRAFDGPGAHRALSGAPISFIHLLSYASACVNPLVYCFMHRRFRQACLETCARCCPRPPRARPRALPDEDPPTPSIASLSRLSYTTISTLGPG

[2] = biological target: T2, Cholecystokinin receptor type A (Homo sapiens, UniProt P32238); assay: Displacement of CCK-8 from CHO cell membranes expressing human Cholecystokinin type A receptor; settings: for Log IC50: cho
T2 sequence (P32238 whole entry): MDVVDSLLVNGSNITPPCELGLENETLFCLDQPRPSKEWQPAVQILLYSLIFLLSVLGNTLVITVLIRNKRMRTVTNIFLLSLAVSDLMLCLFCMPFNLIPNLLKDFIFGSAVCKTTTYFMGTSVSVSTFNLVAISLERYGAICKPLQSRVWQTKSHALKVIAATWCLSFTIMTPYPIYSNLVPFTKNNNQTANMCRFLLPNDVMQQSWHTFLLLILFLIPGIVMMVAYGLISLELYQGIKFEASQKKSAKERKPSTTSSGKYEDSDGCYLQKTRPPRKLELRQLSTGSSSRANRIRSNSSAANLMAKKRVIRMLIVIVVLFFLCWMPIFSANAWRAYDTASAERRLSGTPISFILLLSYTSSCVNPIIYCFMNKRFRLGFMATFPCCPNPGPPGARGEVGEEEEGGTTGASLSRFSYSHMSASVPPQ

[3] = biological target: T3, Cholecystokinin receptor type A (Cavia porcellus, UniProt Q63931); assay: Antagonist activity against CCK-8 induced responses in guinea pig gall bladder was determined; assay type: functional, tissue-based; settings: for Kb: read-out: pA2 (converted)
T3 sequence (Q63931 whole entry): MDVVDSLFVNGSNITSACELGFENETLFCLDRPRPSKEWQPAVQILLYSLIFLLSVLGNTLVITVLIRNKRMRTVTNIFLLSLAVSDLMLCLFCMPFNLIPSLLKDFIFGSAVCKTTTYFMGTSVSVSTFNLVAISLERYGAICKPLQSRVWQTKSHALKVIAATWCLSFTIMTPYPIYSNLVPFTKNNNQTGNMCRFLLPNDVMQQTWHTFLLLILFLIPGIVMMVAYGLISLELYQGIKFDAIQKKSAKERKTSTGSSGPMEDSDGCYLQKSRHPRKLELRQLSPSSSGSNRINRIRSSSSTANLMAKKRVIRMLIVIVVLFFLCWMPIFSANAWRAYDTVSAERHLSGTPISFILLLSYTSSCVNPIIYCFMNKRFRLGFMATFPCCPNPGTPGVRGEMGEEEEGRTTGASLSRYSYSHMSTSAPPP
How it was run: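 Isolated guinea pig gallbladder rings in physiological salt solution at 37 °C, 95% O2/5% CO2, pH 7.4, under 1 g resting tension, with isometric force recording. Tissues from at least three animals were incubated 60 min with antagonist (three to five concentrations), then given a cumulative sulfated CCK-8 curve. Paired untreated tissue served as time/solvent control for the concentration ratio. pA2 was derived by Schild analysis.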

[4] = organism: Cavia porcellus; assay: Effective concentration required to induce contraction of guinea pig gall bladder
[5] = organism: Cavia porcellus; assay: Percent contraction induced by compound at […] in guinea pig gall bladder was determined; Inactive; assay type: functional
[6] = organism: Cavia porcellus; assay: Percent contraction induced by compound at […] in guinea pig gall bladder was determined; assay type: functional

`CC(=O)N[C@@H](Cc1c[nH]c2ccccc12)C(=O)N[C@@H](Cc1ccc(NC(=O)Nc2ccccc2Cl)cc1)C(=O)N[C@@H](CC(=O)O)C(=O)N[C@@H](Cc1ccc(C)cc1)C(N)=O` gave an IC50 [1] of 63100 nM, an IC50 [2] of 100 nM and a Kb [3] of 79.4 nM.

In the case of `CC(=O)N[C@@H](Cc1c[nH]c2ccccc12)C(=O)N[C@@H](CCCCNC(=O)Nc1ccccc1C)C(=O)N[C@@H](CC(=O)O)C(=O)N[C@@H](Cc1ccc(C)cc1)C(N)=O` [listing 1 of 2 here], the IC50 [1] is reported as 5010 nM, the IC50 [2] is reported as 20 nM and the EC50 [4] is reported as 1.58 nM.

With `CC(=O)N[C@H](Cc1c[nH]c2ccccc12)C(=O)NC(Cc1cccc(NC(=O)Nc2ccccc2C)c1)C(=O)N[C@H](CC(=O)O)C(=O)N[C@@H](Cc1ccc(C)cc1)C(N)=O` (stereo not given in full) the “Log IC50” value [1] was -4.3, the “Log IC50” value [2] was -7.2 and the pA2 [3] was 7.4. The Activity [5] was “inactive”.

`CC(=O)N[C@@H](Cc1c[nH]c2ccccc12)C(=O)N[C@@H](CCCCNC(=O)Nc1ccccc1Cl)C(=O)N[C@@H](CC(=O)O)C(=O)N[C@@H](Cc1ccc(C)cc1)C(N)=O` [listing 1 of 2 here] was tested, and the “Log IC50” value [1] was -6, the “Log IC50” value [2] was -8.3 and the EC50 [4] was 0.501 nM.

Work on `CC(=O)N[C@@H](Cc1c[nH]c2ccccc12)C(=O)N[C@@H](CCCCNC(=O)Nc1ccccc1C)C(=O)N[C@@H](CC(=O)O)C(=O)N[C@@H](Cc1ccc(C)cc1)C(N)=O` [listing 2 of 2 here] yielded an Activity [6] of 105%.

With `CC(=O)N[C@@H](Cc1c[nH]c2ccccc12)C(=O)NC(Cc1ccc(NC(=O)Nc2ccccc2C)cc1)C(=O)N[C@@H](CC(=O)O)C(=O)N[C@H](Cc1ccc(C)cc1)C(N)=O` (stereo not given in full) the Activity [5] was “inactive”.

`CC(=O)N[C@@H](Cc1c[nH]c2ccccc12)C(=O)NC(Cc1cccc(NC(=O)Nc2ccccc2C)c1)C(=O)N[C@@H](CC(=O)O)C(=O)N[C@H](Cc1ccc(C)cc1)C(N)=O` (stereo not given in full) was tested, and the “Log IC50” value [1] was -5, the “Log IC50” value [2] was -7 and the pA2 [3] was 7.2. For the same molecule, the Activity [5] was “inactive”.

`CC(=O)N[C@@H](Cc1c[nH]c2ccccc12)C(=O)N[C@@H](CCCCNC(=O)Nc1ccccc1Cl)C(=O)N[C@@H](CC(=O)O)C(=O)N[C@@H](Cc1ccc(C)cc1)C(N)=O` [listing 2 of 2 here] was tested, and the Activity [6] was 117%.

`CC(=O)N[C@@H](Cc1c[nH]c2ccccc12)C(=O)NC(Cc1ccc(NC(=O)Nc2ccccc2Cl)cc1)C(=O)N[C@@H](CC(=O)O)C(=O)N[C@H](Cc1ccc(C)cc1)C(N)=O` (stereo not given in full) was tested, and the Activity [5] was “inactive”.

With `Cc1cccc(NC(=O)N[C@@H]2N=C(c3ccccc3)c3ccccc3N(C)C2=O)c1` [L-365260] the IC50 [2] was 158 nM.

`CC(=O)N[C@@H](Cc1c[nH]c2ccccc12)C(=O)N[C@@H](Cc1ccc(NC(=O)Nc2ccccc2C)cc1)C(=O)N[C@@H](CC(=O)O)C(=O)N[C@@H](Cc1ccc(C)cc1)C(N)=O` showed an IC50 [1] of 100000 nM, an IC50 [2] of 31.6 nM and a Kb [3] of 39.8 nM.

Reference: ChEMBL document CHEMBL1128735, “CCK-A receptor selective antagonists derived from the CCK-A receptor selective tetrapeptide agonist Boc-Trp-Lys(Tac)-Asp-MePhe-NH2 (A-71623)” (J Med Chem, 1995)
